What was measured:
Assay type in all cases: functional
[1] = Growth inhibition of human LOXIMVI cells at 10 uM after 48 hrs by SRB assay; conditions: LOX IMVI, read-out: GI
In short: (§1)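 NCI-60 primary one-dose screen run at the US NCI, with human tumour lines from nine cancer types. Compound added once at 10^-5 M, followed by 48 h incubation. End point was sulforhodamine B protein staining read spectrophotometrically. Result given as percent growth of treated cells against untreated controls, reported as % growth inhibition.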

[2] = Growth inhibition of human HCC2998 cells at 10 uM after 48 hrs by SRB assay; conditions: HCC 2998, 48 h, read-out: GI; in short: as §1
SK-OV-3 = experiment: Growth inhibition of human SKOV3 cells at 10 uM after 48 hrs by SRB assay; conditions: SK-OV-3, 48 h, read-out: GI; in short: as §1
[3] = Growth inhibition of human UACC257 cells at 10 uM after 48 hrs by SRB assay; conditions: UACC-257, 48 h, read-out: GI; in short: as §1
786-0 = experiment: Growth inhibition of human 786-0 cells at 10 uM after 48 hrs by SRB assay; conditions: 786-0, 48 h, read-out: GI
In short: (§2)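 NCI primary one-dose screen. A single concentration of 10^-5 M was added to the cell culture, followed by 48 h incubation and an SRB protein-dye endpoint read spectrophotometrically. Results are growth percentage relative to untreated control cells, reported as % growth inhibition.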

[4] = Growth inhibition of human HOP92 cells at 10 uM after 48 hrs by SRB assay; conditions: HOP-92, 48 h, read-out: GI; in short: as §1
TK-10 = experiment: Growth inhibition of human TK10 cells at 10 uM after 48 hrs by SRB assay; conditions: TK-10, 48 h, read-out: GI; in short: as §1
U-251 = experiment: Growth inhibition of human U251 cells at 10 uM after 48 hrs by SRB assay; conditions: U-251, 48 h, read-out: GI; in short: as §1
MDA-MB-468 = experiment: Growth inhibition of human MDA-MB-468 cells assessed as cell growth at 10 uM after 48 hrs by SRB assay; conditions: MDA-MB-468, 48 h, read-out: GI; in short: as §1
SN12C = experiment: Growth inhibition of human SN12C cells at 10 uM after 48 hrs by SRB assay; conditions: read-out: GI; in short: as §1
HT-29 = experiment: Growth inhibition of human HT-29 cells at 10 uM after 48 hrs by SRB assay; conditions: HT-29, 48 h, read-out: GI; in short: as §1
COLO 205 = experiment: Growth inhibition of human COLO205 cells at 10 uM after 48 hrs by SRB assay; conditions: COLO 205, 48 h, read-out: GI; in short: as §2
HCT-116 = experiment: Growth inhibition of human HCT116 cells at 10 uM after 48 hrs by SRB assay; conditions: HCT-116, 48 h, read-out: GI; in short: as §1
[5] = Growth inhibition of human SF539 cells at 10 uM after 48 hrs by SRB assay; conditions: SF-539, 48 h, read-out: GI; in short: as §1
A498 = experiment: Growth inhibition of human A498 cells at 10 uM after 48 hrs by SRB assay; conditions: A498, 48 h, read-out: GI; in short: as §2
SNB-75 = experiment: Growth inhibition of human SNB75 cells at 10 uM after 48 hrs by SRB assay; conditions: SNB-75, 48 h, read-out: GI; in short: as §1
NCI-H23 = experiment: Growth inhibition of human NCI-H23 cells at 10 uM after 48 hrs by SRB assay; conditions: NCI-H23, 48 h, read-out: GI; in short: as §1
SF-268 = experiment: Growth inhibition of human SF268 cells at 10 uM after 48 hrs by SRB assay; conditions: SF-268, 48 h, read-out: GI; in short: as §1
[6] = Growth inhibition of human NCI-ADR-RES cells at 10 uM after 48 hrs by SRB assay; conditions: read-out: GI; in short: as §1
SNB-19 = experiment: Growth inhibition of human SNB19 cells at 10 uM after 48 hrs by SRB assay; conditions: SNB-19, 48 h, read-out: GI; in short: as §1
[7] = Growth inhibition of human HCT15 cells at 10 uM after 48 hrs by SRB assay; conditions: HCT-15, 48 h, read-out: GI; in short: as §1
MCF7 = experiment: Growth inhibition of human MCF7 cells at 10 uM after 48 hrs by SRB assay; conditions: MCF7, 48 h, read-out: GI; in short: as §1
CAKI-1 = experiment: Growth inhibition of human CAKI-1 cells at 10 uM after 48 hrs by SRB assay; conditions: CAKI-1, 48 h, read-out: GI; in short: as §2
M14 = experiment: Growth inhibition of human M14 cells at 10 uM after 48 hrs by SRB assay; conditions: M14, 48 h, read-out: GI; in short: as §1
[8] = Growth inhibition of human UO31 cells at 10 uM after 48 hrs by SRB assay; conditions: UO-31, 48 h, read-out: GI; in short: as §1
SK-MEL-28 = experiment: Growth inhibition of human SK-MEL-28 cells at 10 uM after 48 hrs by SRB assay; conditions: SK-MEL-28, 48 h, read-out: GI; in short: as §1
[9] = Growth inhibition of human BT549 cells at 10 uM after 48 hrs by SRB assay; conditions: BT-549, 48 h, read-out: GI; in short: as §2
SW-620 = experiment: Growth inhibition of human SW620 cells at 10 uM after 48 hrs by SRB assay; conditions: SW-620, 48 h, read-out: GI; in short: as §1
NCI-H522 = experiment: Growth inhibition of human NCI-H522 cells at 10 uM after 48 hrs by SRB assay; conditions: NCI-H522, 48 h, read-out: GI; in short: as §1
NCI-H460 = experiment: Growth inhibition of human NCI-H460 cells at 10 uM after 48 hrs by SRB assay; conditions: NCI-H460, 48 h, read-out: GI; in short: as §1
HOP-62 = experiment: Growth inhibition of human HOP62 cells at 10 uM after 48 hrs by SRB assay; conditions: HOP-62, 48 h, read-out: GI; in short: as §1
[10] = Growth inhibition of human OVCAR8 cells at 10 uM after 48 hrs by SRB assay; conditions: OVCAR-8, 48 h, read-out: GI; in short: as §1
HL-60(TB) = experiment: Growth inhibition of human HL-60(TB) cells at 10 uM after 48 hrs by SRB assay; conditions: HL-60, 48 h, read-out: GI
In short: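 NCI 60-cell-line primary screen: compound added at single concentration 10^-5 M, cultures incubated 48 h; end point by sulforhodamine B protein staining read spectrophotometrically; result given as growth percentage of treated versus untreated control cells, reported as % growth inhibition.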

K562 = experiment: Growth inhibition of human K562 cells at 10 uM after 48 hrs by SRB assay; conditions: K562, 48 h, read-out: GI; in short: as §1
[11] = Growth inhibition of human MOLT4 cells at 10 uM after 48 hrs by SRB assay; conditions: MOLT-4, 48 h, read-out: GI; in short: as §1
RPMI-8226 = experiment: Growth inhibition of human RPMI8226 cells at 10 uM after 48 hrs by SRB assay; conditions: RPMI-8226, 48 h, read-out: GI; in short: as §1
SR = experiment: Growth inhibition of human SR cells at 10 uM after 48 hrs by SRB assay; conditions: read-out: GI; in short: as §1

Row | SMILES | inhibition of growth at 10 µM [1] | inhibition of growth at 10 µM [2] | inhibition of growth at 10 µM (SK-OV-3) | inhibition of growth at 10 µM [3] | inhibition of growth at 10 µM (786-0) | inhibition of growth at 10 µM (TK-10) | inhibition of growth at 10 µM (U-251) | inhibition of growth at 10 µM (SN12C) | inhibition of growth at 10 µM (HT-29) | inhibition of growth at 10 µM (COLO 205) | inhibition of growth at 10 µM (HCT-116) | inhibition of growth at 10 µM [5] | inhibition of growth at 10 µM (A498) | inhibition of growth at 10 µM (SNB-75) | inhibition of growth at 10 µM (NCI-H23) | inhibition of growth at 10 µM (SF-268) | inhibition of growth at 10 µM [6] | inhibition of growth at 10 µM (SNB-19) | inhibition of growth at 10 µM [7] | inhibition of growth at 10 µM (MCF7) | further results
1 | Cc1ccc(C(=O)Nc2ccc(Cl)cc2C(=O)Nc2ccccc2)cc1 | < 10% | < 10% | 12% | < 10% | < 10% | < 10% | 14% | < 10% | < 10% | < 10% | < 10% | 29% | < 10% | 28% | < 10% | < 10% | < 10% | 13% | 11% | 11% | inhibition of growth at 10 µM [4]: < 10%; inhibition of growth at 10 µM (MDA-MB-468): 11%; inhibition of growth at 10 µM (CAKI-1): 18%; inhibition of growth at 10 µM (M14): < 10%; inhibition of growth at 10 µM [8]: < 10%; inhibition of growth at 10 µM (SK-MEL-28): < 10%; inhibition of growth at 10 µM [9]: < 10%; inhibition of growth at 10 µM (SW-620): < 10%; inhibition of growth at 10 µM (NCI-H522): 21%; inhibition of growth at 10 µM (NCI-H460): < 10%; inhibition of growth at 10 µM (HOP-62): 29%; inhibition of growth at 10 µM [10]: < 10%
2 | Cc1ccc(-c2nc3ccc(Cl)cc3c(=O)n2NC(=O)CNN)cc1 | 27% | < 10% | 84% | 23% | 22% | 61% | 58% | 33% | 33% | 28% | 46% | 54% | 46% | 25% | 13% | 28% | 24% | 22% | 16% | 22% | inhibition of growth at 10 µM (MDA-MB-468): < 10%; inhibition of growth at 10 µM (HL-60(TB)): 12%; inhibition of growth at 10 µM (K562): 11%; inhibition of growth at 10 µM [11]: < 10%; inhibition of growth at 10 µM (RPMI-8226): 13%; inhibition of growth at 10 µM (CAKI-1): 35%; inhibition of growth at 10 µM (M14): 17%; inhibition of growth at 10 µM [8]: 25%; inhibition of growth at 10 µM (SK-MEL-28): 23%; inhibition of growth at 10 µM [9]: < 10%; inhibition of growth at 10 µM (SR): 13%; inhibition of growth at 10 µM (SW-620): 28%; inhibition of growth at 10 µM (NCI-H522): 61%; inhibition of growth at 10 µM (NCI-H460): 49%; inhibition of growth at 10 µM (HOP-62): 83%; inhibition of growth at 10 µM [10]: 23%
3 | Cc1ccc(-c2nc3ccc(Cl)cc3c(=O)n2/N=C/c2ccccc2)cc1 | 11% | < 10% | 64% | < 10% | 30% | 26% | 88% | 32% | 17% | 34% | 47% | 22% | 16% | 74% | 11% | 40% | 30% | 25% | 14% | 20% | inhibition of growth at 10 µM (HL-60(TB)): 26%; inhibition of growth at 10 µM (K562): < 10%; inhibition of growth at 10 µM [11]: 18%; inhibition of growth at 10 µM (RPMI-8226): 20%; inhibition of growth at 10 µM (CAKI-1): 40%; inhibition of growth at 10 µM (M14): 29%; inhibition of growth at 10 µM [8]: 33%; inhibition of growth at 10 µM (SK-MEL-28): < 10%; inhibition of growth at 10 µM [9]: < 10%; inhibition of growth at 10 µM (SR): 20%; inhibition of growth at 10 µM (SW-620): 23%; inhibition of growth at 10 µM (NCI-H522): 52%; inhibition of growth at 10 µM (NCI-H460): 23%; inhibition of growth at 10 µM (HOP-62): 98%; inhibition of growth at 10 µM [10]: 73%
